Compound activity: PubChem, Broad Institute
An excerpt weighted towards active compounds, which were near 1.9% of everything screened.
DENV2 CPE: inhibitors of DENV2 cytopathic effect, primary screen, cell-based, plate reader, single concentration | actives 1.7% (n = 350,000) | DENV2-infected cells, cytopathic effect rescue | CPE inhibition, % at 9.99 µM | AID 651640, 2012; in the data active means CPE inhibition above about 20%, passing the limit was not always enough; tested in BHK-21 cells
Cneo AK release: Cryptococcus neoformans cell lysis inducers, primary screen, AK release luminescence, single concentration; actives 0.2% (n = 360,000); C. neoformans lysis, adenylate kinase release luminescence, 4 h; normalised: neutral wells 0, clomiphene wells 100; lysis activity, % at 15 µM;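 active means mean lysis activity across replicates of at least 80%, whatever share of replicates individually reach that level; inactive means mean lysis activity below 80%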
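Material – log-phase Cryptococcus neoformans yeast cells · Input – 5 × 10^6 yeast cells/mL · Medium – fresh YPD growth medium · Doses – single compound concentration per well · Timing – static 4 h at 37 °C with compound, 1 h detection · Detection – adenylate kinase release luminescence · Read-out – signal increase indicating cell lysis · Control set – Clomiphene as positive lysis control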
FN deposit inh: inhibitors of fibronectin matrix deposition, primary screen, AH1F cells, Alexa488-fibronectin fluorescence, plate reader; AH1F fibroblasts, overnight; inhibition, % at 12.6 µM; actives 0.086% (n = 350,000);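 active means mean inhibition across replicates of 30% or more, regardless of how many single replicates reach that level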
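Test system: AH1F fibroblast monolayer depositing Alexa488-labelled fibronectin into matrix. Input: 10000 cells per well. Technique: fluorescence, ex 485 nm, em 525 nm. Buffer or medium: DMEM plus 2% serum, read in PBS. Timing: 1 h cell adhesion before compound, then overnight fibronectin incubation. Compound: single dose, pinned. Read-out basis: inhibition from reduced deposited-fibronectin fluorescence.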
PGC1a acetyl inh: inhibitors of PGC1a acetylation signal, primary screen, cell-based, U2OS, AlphaScreen, inhibitor mode | AID 651687, 2012 | inhibition, % at 15.6 µM | actives 0.17% (n = 350,000) | AlphaScreen anti-acetyl-lysine; with virally co-expressed GCN5 acetyltransferase;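 active means every replicate shows inhibition of at least 40%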
XiGFP reactiv: activators of inactive X chromosome reactivation, primary screen, imaging, XiGFP fibroblasts, GFP high-content imaging, set 2 | activation, % at 7.58 µM | XiGFP mouse fibroblasts, % GFP-positive cells imaging, 3 d; cells co-treated with 5-aza-dC sensitizer; scaled so ellipticine positive control = 100% | actives 0.055% (n = 360,000) | AID 743238, 2013;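 active means mean normalized replicate activation at least 10% and every replicate at or above 10%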
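System: XiGFP fibroblasts, SV40-immortalized. Medium: DMEM plus 5-aza-dC sensitizer. Doses: single point. Timing: 3 d treatment, 15 min room-temperature fixation. Control set: ellipticine 6 µM.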
CFTR F508del cor: F508del CFTR correction, initial screen, CFBE line, single point; CFBE cells, YFP halide quenching; stimulated with forskolin plus potentiator P3; % fluorescence drop versus neutral controls; activity (quench increase), % at 7.58 µM; actives 0.36% (n = 350,000); AID 720511, 2013;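 active means mean added fluorescence quench of at least 8% versus neutral control, with both replicates also reaching 8%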;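 further: cells transiently co-express mutant CFTR-F508del with the halide-sensitive YFP; corrector assay measuring rescue of mutant channel to the surface after 24 h compound exposure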
Numbers stand for hits.

What do the screens show for `C[C@@H]1CN([C@@H](C)CO)C(=O)c2cccc(NC(=O)C3CCOCC3)c2O[C@@H]1CN(C)CC1CCCCC1`?
DENV2 CPE: inactive; Cneo AK release: inactive; FN deposit inh: inactive; PGC1a acetyl inh: inactive; XiGFP reactiv: inactive; CFTR F508del cor: inactive

How did N#C[C@H]1[C@@H](c2ccc(C3=CCCCC3)cc2)[C@H](CO)N1C(=O)NC1CCCC1 do in these assays?
DENV2 CPE: inactive; FN deposit inh: inactive; PGC1a acetyl inh: inactive; XiGFP reactiv: inactive; CFTR F508del cor: inactive

Results for Cc1noc(C)c1NC(=O)Nc1cccc2c1O[C@@H](CN(C)Cc1ccc(C(=O)O)cc1)[C@@H](C)CN([C@@H](C)CO)C2=O ?
DENV2 CPE: 44.5; Cneo AK release: inactive; PGC1a acetyl inh: inactive; XiGFP reactiv: inactive; CFTR F508del cor: inactive

Results for CC(C)NC(=O)Nc1ccc2c(c1)C(=O)N([C@H](C)CO)C[C@H](C)[C@@H](CN(C)Cc1ccncc1)OCCCC[C@H](C)O2 ?
DENV2 CPE: inactive; Cneo AK release: inactive; PGC1a acetyl inh: inactive; XiGFP reactiv: inactive; CFTR F508del cor: inactive

Results for COc1ccc(NC(=O)Nc2ccc3c(c2)C(=O)N([C@@H](C)CO)C[C@@H](C)[C@@H](CN(C)C(=O)Nc2ccc4c(c2)OCO4)OCCCC[C@@H](C)O3)cc1 ?
DENV2 CPE: inactive; Cneo AK release: inactive; PGC1a acetyl inh: inactive; XiGFP reactiv: inactive; CFTR F508del cor: inactive

What do the screens show for `COc1ccc(CN2CCNC(=O)C2CC(=O)NCC2CCOCC2)c(C)c1C` (stereo not drawn)?
DENV2 CPE: 89.5; Cneo AK release: inactive; FN deposit inh: inactive; XiGFP reactiv: inactive; CFTR F508del cor: inactive

Results for COCC(=O)N[C@H]1C=C[C@@H](CC(=O)NCc2ccc(Cl)cc2)O[C@@H]1CO ?
FN deposit inh: inactive; PGC1a acetyl inh: inactive; XiGFP reactiv: inactive; CFTR F508del cor: inactive

How did Cc1ccc(OC(=O)N(C)C[C@H]2OCc3ccccc3-c3ccccc3C(=O)N([C@@H](C)CO)C[C@H]2C)cc1 do in these assays?
FN deposit inh: inactive; XiGFP reactiv: inactive

How did COc1ccccc1NC(=O)N1C[C@H]2[C@@H](c3ccccc31)[C@@H](CO)N2C(C)=O do in these assays?
DENV2 CPE: inactive; Cneo AK release: inactive; PGC1a acetyl inh: inactive; XiGFP reactiv: inactive; CFTR F508del cor: inactive

How did O=C(C[C@H]1CC[C@H](NC(=O)Cc2ccccn2)[C@H](CO)O1)NCCc1ccncc1 do in these assays?
DENV2 CPE: inactive; Cneo AK release: inactive; FN deposit inh: inactive; PGC1a acetyl inh: inactive; XiGFP reactiv: inactive; CFTR F508del cor: inactive

What do the screens show for `C[C@H](CO)N1C[C@H](C)[C@@H](CN(C)S(=O)(=O)c2ccc(Cl)cc2)Oc2c(NC(=O)c3nc4ccccc4s3)cccc2C1=O`?
DENV2 CPE: 25; Cneo AK release: inactive; FN deposit inh: inactive; PGC1a acetyl inh: inactive; XiGFP reactiv: inactive; CFTR F508del cor: inactive

How did Cn1c(N)c(C(=O)N2CCN(c3ccccc3)CC2)c(=O)n(C)c1=O do in these assays?
DENV2 CPE: 36.8; Cneo AK release: inactive; FN deposit inh: inactive; PGC1a acetyl inh: inactive; XiGFP reactiv: inactive; CFTR F508del cor: inactive

How did COCC#Cc1ccc(CC[C@H]2O[C@H]3CC[C@H](CO)O[C@H]3C[C@@H]2n2cc(C(C)(C)O)nn2)cc1 do in these assays?
DENV2 CPE: inactive; CFTR F508del cor: inactive

Results for O=C(c1ccncc1)N1CCCC(N2CCN(c3cccc(C(F)(F)F)c3)CC2)C1 (stereo not drawn) ?
DENV2 CPE: 20.9; Cneo AK release: inactive; FN deposit inh: inactive; XiGFP reactiv: inactive; CFTR F508del cor: inactive

Results for CCNC(=O)C[C@H]1CC[C@H]2[C@@H](COC[C@@H](O)CN2Cc2ccc(Cl)c(Cl)c2)O1 ?
DENV2 CPE: 104.9; Cneo AK release: inactive; FN deposit inh: inactive; PGC1a acetyl inh: inactive; XiGFP reactiv: inactive; CFTR F508del cor: inactive

What do the screens show for `O=C(Nc1cccc(C2=NCCN2)c1)Nc1cccc(C2=NCCN2)c1`?
DENV2 CPE: inactive; Cneo AK release: inactive; FN deposit inh: inactive; PGC1a acetyl inh: inactive; XiGFP reactiv: inactive; CFTR F508del cor: 8.3

How did COc1cc(C)nc(N2CCC(C(=O)NCC3CCCO3)CC2)n1 (stereo not drawn) do in these assays?
DENV2 CPE: 43.6; Cneo AK release: inactive; FN deposit inh: inactive; PGC1a acetyl inh: inactive; XiGFP reactiv: inactive; CFTR F508del cor: inactive

Results for C[C@H]1CN([C@@H](C)CO)C(=O)c2cc(-c3cncnc3)cnc2O[C@H]1CN(C)C(=O)c1ccccc1F ?
DENV2 CPE: inconclusive; Cneo AK release: 90; PGC1a acetyl inh: inactive; XiGFP reactiv: inactive; CFTR F508del cor: inactive

What do the screens show for `COc1cccc(S(=O)(=O)Nc2ccc3c(c2)[C@H]2C[C@@H](CC(=O)NCCc4ccccc4)O[C@H](CO)[C@H]2O3)c1`?
DENV2 CPE: inactive; Cneo AK release: inactive; PGC1a acetyl inh: inactive; XiGFP reactiv: inactive; CFTR F508del cor: inactive

What do the screens show for `COc1ccc2c3c([nH]c2c1)[C@@H](CO)N(C(=O)c1cnccn1)CC31CCN(S(C)(=O)=O)CC1`?
DENV2 CPE: 33.7; PGC1a acetyl inh: inactive; XiGFP reactiv: inactive; CFTR F508del cor: inactive

How did C[C@@H]1CCCCO[C@H](CN(C)C(=O)Nc2ccc(C(F)(F)F)cc2)[C@H](C)CN([C@H](C)CO)C(=O)c2cc(NS(=O)(=O)c3ccccc3)ccc2O1 do in these assays?
DENV2 CPE: 77; Cneo AK release: inactive; FN deposit inh: inactive; PGC1a acetyl inh: inactive; XiGFP reactiv: inactive; CFTR F508del cor: inactive

Results for CC(=O)N[C@H]1CC[C@H](CC(=O)NCc2ccc(Cl)cc2)O[C@H]1CO ?
DENV2 CPE: inactive; Cneo AK release: inactive; PGC1a acetyl inh: inactive; XiGFP reactiv: inactive; CFTR F508del cor: inactive

How did Cc1oc(/N=C/c2ccccc2)c(C#N)c1C do in these assays?
DENV2 CPE: 22.5; Cneo AK release: inactive; FN deposit inh: inactive; XiGFP reactiv: inactive; CFTR F508del cor: inactive

Results for CCCNC(=O)C[C@@H]1CC[C@@H]2[C@H](COC[C@@H](O)CN2C(=O)Nc2cccc(Cl)c2)O1 ?
DENV2 CPE: inactive; Cneo AK release: inactive; FN deposit inh: inactive; PGC1a acetyl inh: inactive; XiGFP reactiv: inactive; CFTR F508del cor: inactive

Results for COc1ccc(C(=O)Nc2ccc(Nc3ccccc3)cc2)cc1[N+](=O)[O-] ?
DENV2 CPE: 40; Cneo AK release: inactive; FN deposit inh: inactive; PGC1a acetyl inh: inactive; XiGFP reactiv: inactive; CFTR F508del cor: inactive

How did C[C@H](CO)N1C[C@H](C)[C@@H](CN(C)Cc2ccc(Oc3ccccc3)cc2)Oc2c(NS(=O)(=O)c3ccc(F)cc3)cccc2C1=O do in these assays?
DENV2 CPE: 39.1; PGC1a acetyl inh: inactive; XiGFP reactiv: inactive; CFTR F508del cor: inactive

Results for COc1cccc(NC(=O)Nc2ccc3c(c2)C(=O)N(C)C[C@@H](OC)[C@@H](C)CN(C)[C@H](C)CO3)c1 ?
DENV2 CPE: 26; Cneo AK release: inactive; FN deposit inh: inactive; PGC1a acetyl inh: inactive; XiGFP reactiv: inactive; CFTR F508del cor: inactive

How did COc1ccc(NC(=O)N(C)C[C@@H]2Oc3ccc(NC(=O)CCCCCC(=O)Nc4ccccc4N)cc3C(=O)N([C@H](C)CO)C[C@@H]2C)cc1 do in these assays?
DENV2 CPE: 53.2; PGC1a acetyl inh: inactive; XiGFP reactiv: inactive; CFTR F508del cor: inactive
